Reference: ChEMBL document CHEMBL3526029, “Disposition and metabolism of GSK2251052 in humans: a novel boron-containing antibiotic” (Drug Metab Dispos, 2013)

Experiments:
[1] = Drug recovery in healthy human urine at 1500 mg, iv infusion for 1 hr as single dose after 72 hrs; type: ADME, organism-based; conditions: read-out: Drug recovery
[2] = Drug metabolism in human liver S9 fraction assessed as (S)-3-(3-(aminomethyl)-1-hydroxy-1,3-dihydrobenzo[c][1,2]oxaborol-7-yloxy)propanoicacid formation at 50 to 500 uM after 3 hrs by liquid scintillation counting in presence of NAD+; type: ADME, subcellular; conditions: s9, 3 h
How it was run: (§1)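 [14C]GSK2251052 was incubated in triplicate for 1 or 3 h at 37°C with 4 mg/ml S9 (monkey liver, lung or kidney; human liver), liver cytosol or liver microsomes and 7.5 mM NAD+. Buffer was pyrophosphate at pH 7.4, 8.4 or 8.8. Controls lacked cofactor or enzyme. Reactions were quenched with acetonitrile, counted by LSC, and pooled for radio-HPLC.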

[3] = Drug recovery in healthy human urine at 1500 mg, iv infusion for 1 hr as single dose after 288 hrs; type: ADME, organism-based; conditions: read-out: Drug recovery
Blood [4] = assay: Half life in healthy human whole blood assessed as radioactivity at 1500 mg, iv infusion for 1 hr as single dose; type: ADME, organism-based; conditions: in vivo
How it was run: (§2)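 Healthy men got a single 1500 mg [14C] dose by 1 h i.v. infusion. K2EDTA blood was sampled up to 336 h. Radioactivity in blood and plasma was measured by LSC, with AMS for plasma below LLQ. Parent and M3 were measured by LC/MS/MS (5–10,000 ng/ml range). Noncompartmental analysis used actual times, with t1/2 = ln2/λz and Tmax observed directly, timed from infusion start.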

[5] = Drug recovery in healthy human urine at 1500 mg, iv infusion for 1 hr as single dose after 144 hrs; type: ADME, organism-based; conditions: read-out: Drug recovery
Liver microsome = assay: Drug metabolism in human liver microsomes assessed as (S)-3-(3-(aminomethyl)-1-hydroxy-1,3-dihydrobenzo[c][1,2]oxaborol-7-yloxy)propanoicacid formation at 50 to 500 uM after 3 hrs by liquid scintillation counting in presence of NADPH regeneration system; type: ADME
[6] = Drug metabolism in healthy human urine assessed as (S)-3-(3-(acetamidomethyl)-1-hydroxy-1,3-dihydrobenzo[c][1,2]oxaborol-7-yloxy)propanoicacid formation at 1500 mg, iv infusion for 1 hr as single dose by mass spectrometry; type: ADME, organism-based; conditions: in vivo
How it was run: (§3)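 Urine was collected through 336 h after a 1500 mg [14C] i.v. 1-h infusion to six men. Samples were pooled by weight (0–120 h per subject; 120–336 h composite) and centrifuged. Profiling used HPLC (Atlantis T3, ammonium acetate pH 4.5/methanol, 30°C) with fraction radioactivity counting. Identity came from Orbitrap positive-ion accurate mass. Values were given as % dose, corrected for recovery.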

[7] = Drug recovery in healthy human feces at 1500 mg, iv infusion for 1 hr as single dose after 240 hrs; type: ADME, organism-based; conditions: faeces, read-out: Drug recovery
[8] = Drug metabolism in cynomolgus monkey kidney S9 fraction assessed as (S)-3-(3-(aminomethyl)-1-hydroxy-1,3-dihydrobenzo[c][1,2]oxaborol-7-yloxy)propanoicacid formation at 50 to 500 uM after 3 hrs by liquid scintillation counting in presence of NADPH regeneration system; type: ADME, Macaca fascicularis; conditions: s9, 3 h
[9] = Drug recovery in healthy human urine at 1500 mg, iv infusion for 1 hr as single dose after 48 hrs; type: ADME, organism-based; conditions: read-out: Drug recovery
Blood [10] = assay: Cmax in healthy human whole blood assessed as radioactivity at 1500 mg, iv infusion for 1 hr as single dose; type: ADME, organism-based; set-up: dose 1500 mg, route intravenous; conditions: in vivo
How it was run: (§4)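 Six fasted healthy men received 1500 mg [14C]GSK2251052 as a 1-h i.v. infusion. Blood and plasma were sampled from predose to 336 h after infusion start. Radioactivity was counted by LSC; plasma below 870 ng eq/ml was reanalysed by accelerator MS, with predose background subtracted. Noncompartmental analysis used actual sampling times, linear-up/log-down trapezoids and CL = dose/AUC(0-∞).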

[11] = Drug recovery in healthy human feces at 1500 mg, iv infusion for 1 hr as single dose after 288 hrs; type: ADME, organism-based; conditions: faeces, read-out: Drug recovery
Plasma [12] = assay: Half life in healthy human plasma assessed as radioactivity at 1500 mg, iv infusion for 1 hr as single dose; type: ADME, organism-based; conditions: in vivo; how it was run: as §2
[13] = Drug recovery in healthy human urine at 1500 mg, iv infusion for 1 hr as single dose after 24 hrs; type: ADME, organism-based; conditions: read-out: Drug recovery
[14] = Drug recovery in healthy human urine at 1500 mg, iv infusion for 1 hr as single dose after 192 hrs; type: ADME, organism-based; conditions: read-out: Drug recovery
Liver cytosol = assay: Drug metabolism in human liver cytosol assessed as (S)-3-(3-(aminomethyl)-1-hydroxy-1,3-dihydrobenzo[c][1,2]oxaborol-7-yloxy)propanoicacid formation at 50 to 500 uM after 3 hrs by liquid scintillation counting in presence of NAD+; type: ADME; how it was run: as §1
[15] = Drug recovery in healthy human urine at 1500 mg, iv infusion for 1 hr as single dose after 216 hrs; type: ADME, organism-based; conditions: read-out: Drug recovery
[16] = Total drug recovery in healthy human at 1500 mg, iv infusion for 1 hr as single dose after 192 hrs; type: ADME, organism-based; conditions: in vivo, read-out: Drug recovery
Plasma [17] = assay: Tmax in healthy human plasma assessed as radioactivity at 1500 mg, iv infusion for 1 hr as single dose; type: ADME, organism-based; conditions: in vivo; how it was run: as §2
[18] = Drug metabolism in healthy human urine assessed as 3-(3-(2-amino-1-hydroxyethyl)-2-hydroxyphenoxy)propanoic acid formation at 1500 mg, iv infusion for 1 hr as single dose by mass spectrometry; type: ADME, organism-based; conditions: in vivo; how it was run: as §3
[19] = Drug recovery in healthy human feces at 1500 mg, iv infusion for 1 hr as single dose after 336 hrs; type: ADME, organism-based; conditions: read-out: Drug recovery
[20] = Total drug recovery in healthy human at 1500 mg, iv infusion for 1 hr as single dose after 312 hrs; type: ADME, organism-based; conditions: in vivo, read-out: Drug recovery
How it was run: (§5)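 Six healthy adult males, fasted ≥10 h, got one 1500 mg [14C]GSK2251052 dose ([…], 0.56 MBq) as a constant-rate 1-h IV infusion in 0.9% NaCl. Urine was collected at 0–6, 6–12 and 12–24 h, then in 24-h blocks to 336 h; feces in 24-h blocks. Urine was counted directly by LSC; feces were homogenized and combusted in duplicate before LSC. Cumulative recovery is given as mean % of dose.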

[21] = Total drug recovery in healthy human at 1500 mg, iv infusion for 1 hr as single dose after 336 hrs; type: ADME, organism-based; conditions: in vivo, read-out: Drug recovery; how it was run: as §5
[22] = Drug recovery in healthy human feces at 1500 mg, iv infusion for 1 hr as single dose after 312 hrs; type: ADME, organism-based; conditions: read-out: Drug recovery
Homo sapiens = assay: Toxicity in healthy human assessed as mortality at 1500 mg, iv infusion for 1 hr as single dose; type: organism-based; conditions: in vivo
How it was run: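 Single-center, open-label phase I study in six healthy adult males, fasted ≥10 h. Each got one 1500 mg [14C]GSK2251052 dose as a constant-rate 1-h IV infusion. Safety was monitored throughout, with follow-up for at least 336 h after dosing.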

[23] = Drug recovery in healthy human feces at 1500 mg, iv infusion for 1 hr as single dose after 216 hrs; type: ADME, organism-based; conditions: faeces, read-out: Drug recovery
Plasma [24] = assay: Cmax in healthy human plasma assessed as radioactivity at 1500 mg, iv infusion for 1 hr as single dose; type: ADME, organism-based; set-up: dose 1500 mg, route intravenous; conditions: in vivo; how it was run: as §4
[25] = Drug metabolism in cynomolgus monkey lung S9 fraction assessed as (S)-3-(3-(aminomethyl)-1-hydroxy-1,3-dihydrobenzo[c][1,2]oxaborol-7-yloxy)propanoicacid formation at 50 to 500 uM after 3 hrs by liquid scintillation counting in presence of NADPH regeneration system; type: ADME, Macaca fascicularis; conditions: s9, 3 h

dose excreted at 72 h [1]: 76.9%
Drug metabolism [2]: metabolite_not_detected
dose excreted at 288 h [3]: 89.8%
t1/2 (Blood [4]): 14.3 h
dose excreted at 144 h [5]: 85.1%
Drug metabolism (Liver microsome): metabolite_not_detected
Drug recovery [6]: metabolite_detected
dose excreted at 240 h [7]: 7.6%
Drug metabolism [8]: metabolite_not_detected
dose excreted at 48 h [9]: 69.2%
Cmax (Blood [10]): 43700 ng/mL
dose excreted at 288 h [11]: 7.6%
t1/2 (Plasma [12]): 96 h
dose excreted at 24 h [13]: 51.2%
dose excreted at 192 h [14]: 87.4%
Drug metabolism (Liver cytosol): metabolite_not_detected
dose excreted at 216 h [15]: 88.2%
dose excreted at 192 h [16]: 95%
Tmax (Plasma [17]): 0.917 h
Drug recovery [18]: metabolite_detected
dose excreted at 336 h [19]: 7.6%
dose excreted at 312 h [20]: 97.8%
dose excreted at 336 h [21]: 98.2%
dose excreted at 312 h [22]: 7.6%
dose excreted at 216 h [23]: 7.6%
Cmax (Plasma [24]): 24300 ng/mL
Drug metabolism [25]: metabolite_not_detected
Compound: Cl.N[14CH2][C@H]1OB(O)c2c(OCCCO)cccc21
Activity (Homo sapiens): Non-toxic
